In ChEMBL document CHEMBL4043283, “Discovery and Preclinical Development of IIIM-290, an Orally Active Potent Cyclin-Dependent Kinase Inhibitor” (J Med Chem, 2018):
Values after ≈ are worked out from the molar mass of the structure shown. Active and inactive are the calls of the source. No cut-off for these calls is given here.

Legend:
[1] = Protein binding in mouse plasma at 3 uM after 5 hrs by equilibrium dialysis method; type: ADME, cell-free; conditions: read-out: PPB (converted)
[2] = tested on: MDA-MB-468; assay: Growth inhibition of human MDA-MB-468 cells after 48 hrs by MTT assay; type: functional; conditions: MDA-MB-468, 48 h
Method in brief: (§1)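 Cancer cell lines sourced from the National Cancer Institute (USA). Cells kept in appropriate growth medium at 37 °C, 95% humidity, 5% CO2. Antiproliferation read by tetrazolium (MTT) assay. GI50 values were determined only for compounds selected after an initial single-concentration screen.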

[3] = tested on: Mus musculus; assay: Toxicity in CD1 nude mouse xenografted with human MOLT4 cells assessed as change in body weight at 25 to 75 mg/kg, po qd administered on day 10 to 25 post tumor inoculation; type: organism-based; conditions: in vivo
[4] = tested on: OVCAR-3; assay: Growth inhibition of human OVCAR3 cells after 48 hrs by MTT assay; type: functional; conditions: OVCAR-3, 48 h; method in brief: as §1
[5] = molecular target: Cytochrome P450 1A2 (Homo sapiens, UniProt P05177); assay: Inhibition of human CYP1A2 using fluorogenic substrate preincubated with co-factor for 10 mins followed by enzyme-substrate addition by fluorometric method; type: ADME
Cytochrome P450 1A2, sequence (P05177 whole entry): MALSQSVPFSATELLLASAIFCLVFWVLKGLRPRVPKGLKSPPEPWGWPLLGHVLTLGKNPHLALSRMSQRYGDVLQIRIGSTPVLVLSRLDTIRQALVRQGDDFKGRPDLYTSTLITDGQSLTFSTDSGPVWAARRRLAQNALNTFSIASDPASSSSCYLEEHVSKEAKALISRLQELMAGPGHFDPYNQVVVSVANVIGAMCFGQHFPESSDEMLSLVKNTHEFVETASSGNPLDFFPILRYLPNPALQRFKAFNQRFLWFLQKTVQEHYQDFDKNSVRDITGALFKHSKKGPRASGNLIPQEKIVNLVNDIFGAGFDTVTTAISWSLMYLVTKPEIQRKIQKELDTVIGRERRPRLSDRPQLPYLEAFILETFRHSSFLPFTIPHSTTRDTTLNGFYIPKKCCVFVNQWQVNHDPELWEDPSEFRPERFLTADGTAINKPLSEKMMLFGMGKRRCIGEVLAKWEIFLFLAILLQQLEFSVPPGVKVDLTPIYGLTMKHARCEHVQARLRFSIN
Method in brief: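 Cofactor plus test item or vehicle, in triplicate, preincubated 10 min at 37 °C; prewarmed enzyme–substrate mix added and incubated at 37 °C with shaking. Quench: acetonitrile (CYP2C19, CYP3A4) or 0.25 M Tris in 60% methanol (CYP2C9, CYP2D6). Metabolite fluorescence read; % inhibition computed against enzyme controls and enzyme-free blanks.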

[6] = Thermodynamic equilibrium solubility of compound in SIF at pH 6.8 after 5 hrs by shake flask method; type: physicochemical; conditions: read-out: Therm_solubility
[7] = Chemical stability of compound in SIF at pH 6.8 assessed as parent compound remaining after 8 hrs by HPLC method; type: physicochemical; conditions: read-out: Stability
[8] = Cmax in Sprague-Dawley rat at 3 mg/kg, po by LC-MS/MS analysis; type: ADME, organism-based; parameters: dose 3 mg/kg, route oral; conditions: in vivo
[9] = AUC (0 to infinity) in BALB/c mouse at 1 mg/kg, iv by LC-MS/MS analysis; type: ADME, organism-based; parameters: dose 1 mg/kg, route intravenous, time infinity; conditions: in vivo
[10] = Intrinsic clearance in mouse hepatocytes assessed per million cells at 3 uM after 180 mins by LC-MS/MS analysis; type: ADME, cell-based, Hepatocyte; conditions: read-out: CLH
[11] = Clearance in BALB/c mouse at 1 mg/kg, iv by LC-MS/MS analysis; type: ADME, organism-based; conditions: in vivo
[12] = tested on: Mus musculus; assay: Toxicity in CD1 nude mouse xenografted with human HCT116 cells assessed as mortality at 50 mg/kg, po qd administered on day 10 to 25 post tumor inoculation; type: organism-based; conditions: in vivo
[13] = Protein binding in dog plasma at 3 uM after 5 hrs by equilibrium dialysis method; type: ADME, cell-free, Canis lupus familiaris; conditions: read-out: PPB (converted)
[14] = molecular target: CDK9/cyclin T1 (Homo sapiens, UniProt P50750); assay: Inhibition of CDK9/cyclin T1 (unknown origin) using YSPTSPSYSPTSPSYSPTSPKKK as substrate after 30 mins in presence of [33P]-gamma-ATP by filter binding assay; type: protein-complex assay
CDK9/cyclin T1, sequence (O60563 whole entry): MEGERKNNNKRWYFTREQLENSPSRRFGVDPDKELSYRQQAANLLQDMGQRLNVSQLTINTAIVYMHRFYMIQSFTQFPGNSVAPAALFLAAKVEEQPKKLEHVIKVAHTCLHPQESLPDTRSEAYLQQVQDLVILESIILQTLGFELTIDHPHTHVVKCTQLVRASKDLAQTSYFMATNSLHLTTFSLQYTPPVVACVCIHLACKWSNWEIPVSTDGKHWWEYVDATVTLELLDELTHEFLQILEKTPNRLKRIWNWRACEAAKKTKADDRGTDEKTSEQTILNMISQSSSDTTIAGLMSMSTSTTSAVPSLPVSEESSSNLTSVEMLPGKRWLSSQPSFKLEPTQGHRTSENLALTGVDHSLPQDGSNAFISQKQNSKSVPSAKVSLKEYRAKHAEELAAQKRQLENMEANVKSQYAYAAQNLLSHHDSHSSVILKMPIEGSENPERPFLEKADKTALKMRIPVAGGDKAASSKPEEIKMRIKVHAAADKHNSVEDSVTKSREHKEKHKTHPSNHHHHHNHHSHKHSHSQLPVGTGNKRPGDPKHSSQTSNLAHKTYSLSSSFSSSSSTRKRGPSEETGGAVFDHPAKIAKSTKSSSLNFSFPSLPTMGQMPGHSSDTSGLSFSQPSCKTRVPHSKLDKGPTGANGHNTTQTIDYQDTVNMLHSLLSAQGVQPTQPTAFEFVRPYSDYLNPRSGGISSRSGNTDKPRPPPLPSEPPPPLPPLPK
CDK9/cyclin T1, sequence (P50750 whole entry): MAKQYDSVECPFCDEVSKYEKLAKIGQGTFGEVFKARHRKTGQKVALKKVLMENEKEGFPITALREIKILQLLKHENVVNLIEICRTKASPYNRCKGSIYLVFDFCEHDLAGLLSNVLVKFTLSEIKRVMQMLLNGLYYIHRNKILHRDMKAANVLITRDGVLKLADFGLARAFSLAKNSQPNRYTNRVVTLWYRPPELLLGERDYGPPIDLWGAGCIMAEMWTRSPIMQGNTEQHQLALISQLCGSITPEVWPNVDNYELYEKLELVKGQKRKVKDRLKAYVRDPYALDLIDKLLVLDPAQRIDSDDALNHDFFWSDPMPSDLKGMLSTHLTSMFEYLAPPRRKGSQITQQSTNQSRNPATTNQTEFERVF

[15] = Acute toxicity in po dosed Wistar rat assessed as mortality; type: organism-based; conditions: in vivo
[16] = molecular target: Cyclin-dependent kinase 7/ cyclin H (Homo sapiens, UniProt P50613); assay: Inhibition of CDK7/cyclin H (unknown origin) after 30 mins in presence of [33P]-gamma-ATP by filter binding assay; type: protein-complex assay
Cyclin-dependent kinase 7/ cyclin H, sequence (P51946 whole entry): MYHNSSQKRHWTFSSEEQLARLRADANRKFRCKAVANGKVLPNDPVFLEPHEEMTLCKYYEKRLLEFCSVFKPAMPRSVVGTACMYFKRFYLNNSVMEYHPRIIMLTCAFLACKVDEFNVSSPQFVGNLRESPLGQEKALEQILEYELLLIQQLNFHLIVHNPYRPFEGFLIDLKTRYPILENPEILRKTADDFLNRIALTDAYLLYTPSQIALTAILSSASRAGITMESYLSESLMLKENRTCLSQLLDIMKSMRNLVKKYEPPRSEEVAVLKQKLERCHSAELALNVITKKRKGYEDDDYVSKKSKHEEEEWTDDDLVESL
Cyclin-dependent kinase 7/ cyclin H, sequence (P50613 whole entry): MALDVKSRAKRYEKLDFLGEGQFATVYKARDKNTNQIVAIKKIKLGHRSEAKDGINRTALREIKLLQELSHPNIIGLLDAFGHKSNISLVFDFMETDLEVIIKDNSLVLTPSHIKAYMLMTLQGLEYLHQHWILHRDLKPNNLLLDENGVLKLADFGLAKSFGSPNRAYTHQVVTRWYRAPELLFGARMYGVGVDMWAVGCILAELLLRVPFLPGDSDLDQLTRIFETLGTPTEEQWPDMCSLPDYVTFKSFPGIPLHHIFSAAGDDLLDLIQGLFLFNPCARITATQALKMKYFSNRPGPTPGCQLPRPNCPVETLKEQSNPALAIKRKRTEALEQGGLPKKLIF

[17] = Half life in human hepatocytes at 3 uM after 180 mins by LC-MS/MS analysis; type: ADME, cell-based, Hepatocyte
[18] = Intrinsic clearance in monkey hepatocytes assessed per million cells at 3 uM after 180 mins by LC-MS/MS analysis; type: ADME, cell-based, Macaca mulatta, Hepatocyte; conditions: rhesus monkey, read-out: CLH
[19] = tested on: Mus musculus; assay: Toxicity in CD1 nude mouse xenografted with human MIAPaCa2 cells assessed as mortality at 50 mg/kg, po qd administered on day 10 to 25 post tumor inoculation; type: organism-based; conditions: in vivo
[20] = Pancreas to plasma partition coefficient, Kp of the compound in BALB/c mouse at 30 mg/kg, po measured at 8 hrs; type: ADME, organism-based; conditions: pancreas and plasma
[21] = Intrinsic clearance in dog liver microsomes assessed per mg of protein at 100 uM after 30 mins by LC-MS/MS analysis; type: ADME, Canis lupus familiaris, microsome; conditions: read-out: CLH
Method in brief: (§2)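 Intrinsic clearance obtained from substrate disappearance over time, reported per mg protein (microsomes, S9) or per 10^6 cells (hepatocytes).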

[22] = tested on: MIA PaCa-2; assay: Antitumor activity against human MIAPaCa2 cells xenografted in CD1 nude mouse assessed as tumor growth inhibition at 50 mg/kg, po qd administered on day 10 to 25 post tumor inoculation relative to control; type: functional; conditions: MIA PaCa-2, po, 240 h, read-out: TGI
[23] = Intrinsic clearance in rat hepatocytes assessed per million cells at 3 uM after 180 mins by LC-MS/MS analysis; type: ADME, cell-based, Hepatocyte; conditions: read-out: CLH
[24] = molecular target: PRKCE (protein kinase C epsilon) (Homo sapiens, UniProt Q02156); assay: Inhibition of partial length wild type human PRKCE expressed in mammalian expression system at 0.5 uM by KINOMEscan method relative to control
PRKCE (protein kinase C epsilon), sequence (Q02156 whole entry): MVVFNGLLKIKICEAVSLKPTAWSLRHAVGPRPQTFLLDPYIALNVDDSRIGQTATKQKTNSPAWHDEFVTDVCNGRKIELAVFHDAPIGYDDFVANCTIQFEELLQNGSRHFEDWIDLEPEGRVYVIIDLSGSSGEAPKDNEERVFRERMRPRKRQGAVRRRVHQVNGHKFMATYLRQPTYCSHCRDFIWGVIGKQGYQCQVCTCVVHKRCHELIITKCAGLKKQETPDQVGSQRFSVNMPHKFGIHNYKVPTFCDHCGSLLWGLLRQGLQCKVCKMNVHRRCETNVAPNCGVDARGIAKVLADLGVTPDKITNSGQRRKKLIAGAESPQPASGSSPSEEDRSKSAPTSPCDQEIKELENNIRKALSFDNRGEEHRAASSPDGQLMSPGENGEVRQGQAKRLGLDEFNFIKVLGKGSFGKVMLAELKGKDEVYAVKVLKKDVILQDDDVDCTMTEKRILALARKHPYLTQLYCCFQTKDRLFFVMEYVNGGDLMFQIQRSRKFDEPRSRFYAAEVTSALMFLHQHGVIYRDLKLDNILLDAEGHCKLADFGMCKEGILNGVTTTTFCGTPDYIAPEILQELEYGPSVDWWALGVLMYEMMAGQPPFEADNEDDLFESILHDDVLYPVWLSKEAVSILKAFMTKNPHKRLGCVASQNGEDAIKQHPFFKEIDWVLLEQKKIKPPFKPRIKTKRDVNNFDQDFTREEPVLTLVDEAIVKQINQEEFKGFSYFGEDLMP
Method in brief: (§3)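 Competition binding screen (KINOMEscan) at 0.5 μM; primary binding read out as % of control, lower values indicating stronger interaction.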

[25] = tested on: Salmonella typhimurium; assay: Mutagenicity in Salmonella typhimurium TA102 at 50 ug/plate in absence of liver S9 fraction by Ames test; type: toxicity; conditions: salmonella enterica subsp. enterica serovar typhimurium
[26] = tested on: Liver; assay: Intrinsic clearance in dog liver S9 fraction assessed per mg of protein preincubated for 5 mins followed by NADPH addition measured after 30 mins by LC-MS/MS analysis; type: ADME, tissue-based, Canis lupus familiaris; conditions: s9, 0.5 h; method in brief: as §2
[27] = tested on: MIA PaCa-2; assay: Cell cycle arrest in human MIAPaCa2 cells assessed as accumulation at G1 phase at 1.5 uM after 24 hrs by propidium iodide staining-based flow cytometric method (reference value: 36%); type: functional
[28] = tested on: LOX IMVI; assay: Growth inhibition of human LOXIMVI cells after 48 hrs by MTT assay; type: functional; method in brief: as §1
[29] = molecular target: CDK3/Cyclin E (Homo sapiens, UniProt Q00526); assay: Inhibition of CDK3/cyclin E (unknown origin) after 30 mins in presence of [33P]-gamma-ATP by filter binding assay; type: protein-complex assay
CDK3/Cyclin E, sequence (P24864 whole entry): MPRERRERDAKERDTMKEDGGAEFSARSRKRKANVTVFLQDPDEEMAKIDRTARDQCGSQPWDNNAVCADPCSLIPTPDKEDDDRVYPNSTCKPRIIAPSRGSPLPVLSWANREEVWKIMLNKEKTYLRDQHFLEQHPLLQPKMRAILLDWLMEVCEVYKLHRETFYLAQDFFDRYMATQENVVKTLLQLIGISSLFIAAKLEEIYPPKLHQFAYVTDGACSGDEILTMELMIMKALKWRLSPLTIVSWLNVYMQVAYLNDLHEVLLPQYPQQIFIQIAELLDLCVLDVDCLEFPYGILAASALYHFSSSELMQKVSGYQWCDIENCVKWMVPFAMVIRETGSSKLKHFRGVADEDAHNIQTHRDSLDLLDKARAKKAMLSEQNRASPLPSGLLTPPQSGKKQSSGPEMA
CDK3/Cyclin E, sequence (Q00526 whole entry): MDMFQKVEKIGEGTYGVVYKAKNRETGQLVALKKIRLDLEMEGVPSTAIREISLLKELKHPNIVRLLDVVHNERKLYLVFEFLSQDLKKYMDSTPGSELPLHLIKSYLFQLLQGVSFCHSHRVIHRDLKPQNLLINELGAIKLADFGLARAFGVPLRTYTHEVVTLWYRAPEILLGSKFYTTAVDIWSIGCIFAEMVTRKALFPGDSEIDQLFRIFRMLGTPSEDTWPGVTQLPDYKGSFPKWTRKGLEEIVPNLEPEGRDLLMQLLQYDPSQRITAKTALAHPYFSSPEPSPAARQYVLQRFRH

[30] = tested on: Tyrosine-protein kinase ABL1 (Homo sapiens), P00519 [Q252H]; assay: Inhibition of partial length human ABL1 Q252H mutant expressed in mammalian expression system at 0.5 uM by KINOMEscan method relative to control; method in brief: as §3
[31] = tested on: PC-3; assay: Growth inhibition of human PC3 cells after 48 hrs by MTT assay; type: functional; conditions: PC-3, 48 h; method in brief: as §1
[32] = tested on: Liver; assay: Drug uptake in Sprague-Dawley rat liver at 30 mg/kg, po after 8 hrs; type: ADME, organism-based; conditions: in vivo
[33] = tested on: Mus musculus; assay: Toxicity in CD1 nude mouse xenografted with human MOLT4 cells assessed as mortality at 50 mg/kg, po qd administered on day 10 to 25 post tumor inoculation; type: organism-based; conditions: in vivo
[34] = Protein binding in rat plasma at 3 uM after 5 hrs by equilibrium dialysis method; type: ADME, cell-free; conditions: read-out: PPB (converted)
[35] = Half life in Sprague-Dawley rat at 10 mg/kg, po by LC-MS/MS analysis; type: ADME, organism-based; conditions: in vivo
[36] = Half life in dog liver microsomes at 100 uM after 30 mins by LC-MS/MS analysis; type: ADME, Canis lupus familiaris, microsome
[37] = tested on: MIA PaCa-2; assay: Antitumor activity against human MIAPaCa2 cells xenografted in CD1 nude mouse assessed as tumor growth inhibition at 25 mg/kg, po qd administered on day 10 to 25 post tumor inoculation; type: functional, organism-based

CN1CC[C@H](c2c(O)cc(O)c3c(=O)cc(/C=C/c4c(Cl)cccc4Cl)oc23)[C@H](O)C1
fraction unbound at 5 h, 3 µM [1]: 0.028
GI50 [2]: 4 µM
Activity [3]: Non-Toxic
GI50 [4]: 8 µM
IC50 [5]: > 20 µM
solubility thermodynamic at 5 h [6]: 2.18 µg/mL (≈ 4.72 µM)
remaining at 8 h [7]: 100%
Cmax [8]: 316 nM
AUC(0-inf) [9]: 0.653 µM·h
hepatocyte CLint at 3 µM [10]: 14.9 µL/min/1e6 cells
clearance [11]: 55.4 mL/min/kg
Activity [12]: Non-Toxic
fraction unbound at 5 h, 3 µM [13]: 0.05
IC50 [14]: 0.0019 µM
LD50 [15]: 1000 mg/kg
IC50 [16]: 0.711 µM
half-life at 3 µM [17]: 12.1 h
hepatocyte CLint at 3 µM [18]: 10.6 µL/min/1e6 cells
Activity [19]: Non-Toxic
Kp at 8 h [20]: 6.79
microsomal CLint at 100 µM [21]: > 29 µL/min/mg
inhibition in vivo at 50 mg/kg [22]: 40 to 52%
hepatocyte CLint at 3 µM [23]: 9.2 µL/min/1e6 cells
inhibition at 0.5 µM [24]: > 98%
Activity [25]: Non-Toxic
CLint [26]: 12 µL/min/mg
Activity [27]: 48%
GI50 [28]: 4 µM
IC50 [29]: > 1 µM
inhibition [30]: > 98%
GI50 [31]: 3 to 6 µM
Drug uptake [32]: Active
Activity [33]: Non-Toxic
fraction unbound at 5 h, 3 µM [34]: 0.046
half-life [35]: 5.16 h
half-life at 100 µM [36]: 0.4 h
TGI [37]: inactive
